MrgX1 antagonist: human MrgX1 receptor antagonism, primary screen. Q96LB2. MRGX1-HEK293 calcium flux, Fluo-4, BAM8-22 antagonism; active compounds read low. B-score at 10 µM. 1.3% of 310,000 active. AID 588676;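 active = calcium-response B-score plate-corrected more than 3 library SD below zero, starting fluorescence within 5 deviations, no agonist response on first addition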;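 also: peak minus trough fluorescence over baseline after final BAM8-22 challenge near maximal dose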
Target sequence (Q96LB2 whole entry, looked up): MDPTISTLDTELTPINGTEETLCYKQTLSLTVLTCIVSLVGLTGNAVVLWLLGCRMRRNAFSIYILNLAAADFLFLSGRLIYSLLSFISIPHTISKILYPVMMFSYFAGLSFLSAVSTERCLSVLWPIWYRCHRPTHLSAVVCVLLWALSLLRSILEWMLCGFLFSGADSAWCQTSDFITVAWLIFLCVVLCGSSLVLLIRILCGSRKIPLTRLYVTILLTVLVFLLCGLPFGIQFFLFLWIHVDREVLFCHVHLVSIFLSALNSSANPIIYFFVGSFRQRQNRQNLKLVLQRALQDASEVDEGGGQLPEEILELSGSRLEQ
RGS4 inh: human RGS4 inhibition; P49798; HEK293 M3R/RGS4 inducible, Fluo-4 calcium flux; active compounds read high; triggered by carbachol at its EC20; B-score at 10 µM; 0.45% of 310,000 active; AID 463165;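 active = B-score, a plate-corrected calcium signal, over three deviations above library mean, with baseline fluorescence within five deviations of library mean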;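 also: RGS4 expression induced by doxycycline in cells with stable M3 receptor; B-score is computed from the integrated fluorescence ratio over baseline after carbachol; higher B-score means a larger calcium signal and so more RGS4 inhibition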
RGS4 pot: potentiators or activators of RGS4 | HEK293 M3R/inducible RGS4, carbachol calcium flux Fluo4; active compounds read low | B-score at 10 µM | 0.92% of 310,000 active;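 active = B-score of the integrated calcium signal more than 4 SD below the library mean, with starting fluorescence not abnormally high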;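 also: negative B-score means reduced calcium response which marks RGS4 activation or potentiation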
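test system = HEK293 cells with stable M3R and inducible RGS4 | schedule = recording 10 s baseline at 1 Hz, 100 s post-agonist | technique = Fluo4-AM (2 µM) calcium-flux fluorescence, kinetic read | measure = Agonist-evoked peak-minus-minimum fluorescence over baseline, integrated ratio, B score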
MrgX1 PAM: allosterically activates human MrgX1 receptor signaling. Q96LB2. MrgX1-HEK293, Fluo-4 calcium flux, FDSS; active compounds read high. B-score at 10 µM. 0.63% of 310,000 active;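 active = plate-corrected calcium response at least 3 library SD above typical, normal starting fluorescence, not activating the receptor alone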;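 also: compound read alongside a low EC10 to EC30 dose of BAM8-22 agonist; peak minus trough fluorescence over baseline measured at the second addition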
MrgX1 agonist: human MrgX1 receptor agonism, primary screen. Q96LB2. MrgX1-HEK293 cells, Fluo-4 calcium fluorescence, agonist mode; active compounds read high. B-score at 10 µM. 0.44% of 310,000 active. AID 588627;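 active = calcium response B-score plate-corrected fluorescence ratio at least 3 library SD, with starting fluorescence B-score inside 5 SD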
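Assay system: MrgX1-expressing HEK293 cells / Amount: fifteen thousand cells per well / Doses: test compound in the initial addition of three / Timing: cells plated overnight, dye loaded 0.5 h 37 °C, 0.5 h room temperature / Technique: kinetic calcium dye fluorescence, Fluo-4 NW / Control set: positive and negative controls per plate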
An asterisk follows results filed as active. An excerpt weighted towards active compounds, which were near 3.5% of everything screened.

How did COc1cc([N+](=O)[O-])ccc1NC(=O)COC(=O)C=C(C)C do in these assays?
MrgX1 antagonist: inactive; RGS4 inh: inactive; RGS4 pot: inactive; MrgX1 PAM: inactive; MrgX1 agonist: inactive

How did Clc1ccc(SCc2cc(-c3ccc(Cl)cc3)on2)cc1 do in these assays?
MrgX1 antagonist: inactive; RGS4 inh: inactive; RGS4 pot: -8*; MrgX1 PAM: inactive; MrgX1 agonist: inactive

Results for Cc1ccc(/C=C2\SC(=S)N(CCCC(=O)Nc3ccccc3C(=O)O)C2=O)cc1 ?
MrgX1 antagonist: -5.4*; RGS4 inh: inactive; RGS4 pot: inactive; MrgX1 PAM: inactive; MrgX1 agonist: inactive

Results for O=C(COC(=O)/C=C/c1ccccc1[N+](=O)[O-])NCC(F)(F)F ?
MrgX1 antagonist: -4.9*; RGS4 inh: inactive; RGS4 pot: inactive; MrgX1 PAM: inactive; MrgX1 agonist: inactive

Results for C[C@H]1[C@H](C)CC[C@]2(C(=O)O)CC[C@]3(C)C(=CC[C@@H]4[C@@]5(C)C[C@@H](O)[C@H](O)C(C)(C)[C@@H]5CC[C@]43C)[C@H]12 ?
MrgX1 antagonist: inactive; RGS4 inh: inactive; RGS4 pot: -7.6*; MrgX1 PAM: inactive; MrgX1 agonist: inactive

How did COc1ccc(N=C2NC(=O)CS2)c([N+](=O)[O-])c1 do in these assays?
MrgX1 antagonist: inactive; RGS4 inh: inactive; RGS4 pot: inactive; MrgX1 PAM: inactive; MrgX1 agonist: inactive

Results for CN(C(=O)c1ccccc1-c1ncc[nH]1)C1CCCN(Cc2ccccc2F)C1 (stereo not given) ?
MrgX1 antagonist: inactive; RGS4 inh: inactive; RGS4 pot: inactive; MrgX1 PAM: inactive; MrgX1 agonist: inactive

What do the screens show for `CCN1C(=O)/C(=C/C=C2\N(CC)c3cc(S(=O)(=O)N(C)C)ccc3N2c2ccccc2)SC1=S`?
MrgX1 antagonist: inactive; RGS4 inh: inactive; RGS4 pot: inactive; MrgX1 PAM: inactive; MrgX1 agonist: 36*

How did CCC(CC)N1CCN(S(=O)(=O)c2ccc(OC)cc2)CC1 do in these assays?
MrgX1 antagonist: inactive; RGS4 inh: inactive; RGS4 pot: inactive; MrgX1 PAM: inactive; MrgX1 agonist: inactive

What do the screens show for `CCCCNC(=S)Nc1ccc(F)cc1`?
MrgX1 antagonist: inactive; RGS4 inh: inactive; RGS4 pot: inactive; MrgX1 PAM: inactive; MrgX1 agonist: inactive

Results for Cc1c2cnn(CC(=O)NCCCN3CC(C)CC(C)C3)c(=O)c2c(C)n1Cc1ccccc1Cl (stereo not given) ?
MrgX1 antagonist: -6.9*; RGS4 inh: inactive; RGS4 pot: inactive; MrgX1 PAM: inactive; MrgX1 agonist: inactive

Results for CCCOc1ccc(C(=O)NNC(=S)NC(=O)CC)cc1 ?
MrgX1 antagonist: inactive; RGS4 inh: inactive; RGS4 pot: inactive; MrgX1 PAM: inactive; MrgX1 agonist: 51*

How did Cc1ccc(NC(=O)c2nn(C34CC5CC(CC(C5)C3)C4)cc2[N+](=O)[O-])cc1 do in these assays?
MrgX1 antagonist: -5*; RGS4 inh: inactive; RGS4 pot: inactive; MrgX1 PAM: inactive; MrgX1 agonist: inactive

What do the screens show for `O=[N+]([O-])c1ccc(C2CCCC/C2=N/OCc2ccccc2F)c([N+](=O)[O-])c1` (stereo not given)?
MrgX1 antagonist: inactive; RGS4 inh: inactive; RGS4 pot: -7.7*; MrgX1 PAM: inactive; MrgX1 agonist: inactive

What do the screens show for `CN(C)c1ccc(/C=C2\N=C(c3ccc(Cl)c([N+](=O)[O-])c3)NC2=O)cc1`?
MrgX1 antagonist: -6.9*; RGS4 inh: inactive; RGS4 pot: inactive; MrgX1 PAM: inactive; MrgX1 agonist: inactive

Results for Cc1nn(Cc2ccccc2)c(Cl)c1C(=O)NCc1ccco1 ?
MrgX1 antagonist: inactive; RGS4 inh: inactive; RGS4 pot: inactive; MrgX1 PAM: inactive; MrgX1 agonist: inactive

How did C/C(=N\NC(=O)c1ccc(Cn2cc(Br)cn2)o1)c1cccc(NC(=O)C(C)(C)C)c1 do in these assays?
MrgX1 antagonist: inactive; RGS4 inh: inactive; RGS4 pot: inactive; MrgX1 PAM: inactive; MrgX1 agonist: inactive

How did COc1ccccc1C(=O)NC(=Nc1nc2ccccc2o1)NC(=O)c1ccccc1OC do in these assays?
MrgX1 antagonist: inactive; RGS4 inh: inactive; RGS4 pot: -7.2*; MrgX1 PAM: inactive; MrgX1 agonist: inactive
